Reference: article PMC11294631 (Nature Communications, 2024)
Like-named read-outs stand apart in the source and are kept apart here.

Key:
[1] = target: T1, SNAP-mGluR3 (Rattus norvegicus, UniProt P31422); assay: GIRK current, whole-cell patch clamp; type: cell-based; settings: GIRK1-F137S co-expressed
[2] = target: T1, SNAP-mGluR3; assay: GIRK current, whole-cell patch clamp; type: cell-based
Summary of the method: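 Cells grown in DMEM with 10% FBS at 37 °C/5% CO2, seeded on poly-L-lysine-coated glass coverslips, and co-transfected (Lipofectamine 2000) with receptor, GIRK1-F137S homotetramer and tdTomato. Medium was switched at 6 h to 5 µM LY341495. Whole-cell voltage clamp at −60 mV 24–36 h post-transfection. Log EC50 of point mutants versus WT compared by extra sum-of-squares F-test.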

T1 sequence (P31422 23-879): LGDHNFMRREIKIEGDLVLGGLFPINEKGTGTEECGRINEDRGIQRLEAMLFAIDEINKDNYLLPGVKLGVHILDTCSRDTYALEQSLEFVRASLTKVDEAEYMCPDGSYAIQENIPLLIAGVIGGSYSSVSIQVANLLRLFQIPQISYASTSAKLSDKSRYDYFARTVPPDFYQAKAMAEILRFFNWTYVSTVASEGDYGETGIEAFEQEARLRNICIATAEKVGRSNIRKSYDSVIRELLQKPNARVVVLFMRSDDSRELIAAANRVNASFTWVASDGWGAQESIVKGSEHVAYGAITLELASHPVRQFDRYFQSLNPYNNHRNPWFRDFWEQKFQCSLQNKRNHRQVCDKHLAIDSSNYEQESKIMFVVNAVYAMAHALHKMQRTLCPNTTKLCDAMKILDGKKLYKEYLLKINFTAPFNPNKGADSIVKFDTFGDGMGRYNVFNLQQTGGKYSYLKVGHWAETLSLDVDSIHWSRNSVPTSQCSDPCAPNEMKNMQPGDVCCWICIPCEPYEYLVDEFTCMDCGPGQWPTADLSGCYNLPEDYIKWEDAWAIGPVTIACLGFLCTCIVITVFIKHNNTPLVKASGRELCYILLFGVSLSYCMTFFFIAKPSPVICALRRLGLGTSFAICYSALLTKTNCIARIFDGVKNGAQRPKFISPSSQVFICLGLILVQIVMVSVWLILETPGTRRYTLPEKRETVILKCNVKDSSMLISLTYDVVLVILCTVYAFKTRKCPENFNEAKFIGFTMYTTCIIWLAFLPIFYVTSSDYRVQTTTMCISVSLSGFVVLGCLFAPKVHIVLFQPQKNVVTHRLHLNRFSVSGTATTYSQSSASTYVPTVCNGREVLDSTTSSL

Row | Compound | EC50 ([1]; orthosteric agonist) | other results
1 | N[C@H](C(=O)O)C1[C@@H](C(=O)O)[C@@H]1C(=O)O (stereo partly shown) [DCG-IV] | – | EC50 ([1]; orthosteric partial agonist): All three agonists produced dose-dependent, reversible GIRK currents
2 | N[C@@]1(C(=O)O)CO[C@H]2[C@H](C(=O)O)[C@H]21 [LY379268] | All three agonists produced dose-dependent, reversible GIRK currents | –
3 | COc1ccc(C(=O)O)cc1OC[C@H](C)COc1ccc(C(=O)CC(C)(C)C)c(O)c1C [VU6023326, (R)−3-(3-(4-(3,3-dimethylbutanoyl)−3-hydroxy-2-methylphenoxy)−2-methyl-propoxy)−4-methoxybenzoic acid] | – | EC50 [2]: 7.94 nM
4 | N[C@@H](CCC(=O)O)C(=O)O [glutamate] | All three agonists produced dose-dependent, reversible GIRK currents | –
